ChEMBL document CHEMBL1135657, “Novel dual inhibitors of AChE and MAO derived from hydroxy aminoindan and phenethylamine as potential treatment for Alzheimer's disease” (J Med Chem, 2002)

Columns and labels:
[1] = biological target: T1, Butyrylcholinesterase (Equus caballus, UniProt Q9N1N9); test: In vitro inhibitory concentration against Butyrylcholinesterase of horse serum; value ranges from 0.20-0.36
Summary of the method: (§1)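 Ellman assay followed, with 200 µM butyrylthiocholine as substrate. Runs were in triplicate with four-point dose-response curves. IC50 and fiducial limits came from log concentration versus % inhibition.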

[2] = biological target: T2, Amine oxidase [flavin-containing] A (Rattus norvegicus, UniProt P21396); test: In vitro inhibitory concentration against Monoamine oxidase A of rat brain homogenates; value ranges from 0.014-0.016; assay type: tissue-based
T2 sequence (P21396 whole entry): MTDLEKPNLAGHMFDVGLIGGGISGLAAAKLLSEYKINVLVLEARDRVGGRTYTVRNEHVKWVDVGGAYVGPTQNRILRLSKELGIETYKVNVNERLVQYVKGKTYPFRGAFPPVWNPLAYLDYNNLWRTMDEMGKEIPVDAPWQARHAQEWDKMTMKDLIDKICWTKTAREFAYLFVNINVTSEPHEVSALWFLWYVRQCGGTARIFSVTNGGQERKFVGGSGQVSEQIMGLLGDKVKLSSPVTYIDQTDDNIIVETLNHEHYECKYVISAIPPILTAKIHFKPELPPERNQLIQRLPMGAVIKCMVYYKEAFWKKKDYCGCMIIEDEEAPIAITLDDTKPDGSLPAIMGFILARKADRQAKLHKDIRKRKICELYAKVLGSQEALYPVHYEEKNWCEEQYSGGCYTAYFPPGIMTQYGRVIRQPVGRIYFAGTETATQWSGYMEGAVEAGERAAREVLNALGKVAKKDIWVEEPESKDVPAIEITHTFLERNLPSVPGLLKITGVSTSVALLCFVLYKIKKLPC

[3] = biological target: T3, Amine oxidase [flavin-containing] B (Rattus norvegicus, UniProt P19643); test: In vitro inhibitory concentration against Monoamine oxidase B of rat brain homogenates; value ranges from […]; assay type: tissue-based
T3 sequence (P19643 whole entry): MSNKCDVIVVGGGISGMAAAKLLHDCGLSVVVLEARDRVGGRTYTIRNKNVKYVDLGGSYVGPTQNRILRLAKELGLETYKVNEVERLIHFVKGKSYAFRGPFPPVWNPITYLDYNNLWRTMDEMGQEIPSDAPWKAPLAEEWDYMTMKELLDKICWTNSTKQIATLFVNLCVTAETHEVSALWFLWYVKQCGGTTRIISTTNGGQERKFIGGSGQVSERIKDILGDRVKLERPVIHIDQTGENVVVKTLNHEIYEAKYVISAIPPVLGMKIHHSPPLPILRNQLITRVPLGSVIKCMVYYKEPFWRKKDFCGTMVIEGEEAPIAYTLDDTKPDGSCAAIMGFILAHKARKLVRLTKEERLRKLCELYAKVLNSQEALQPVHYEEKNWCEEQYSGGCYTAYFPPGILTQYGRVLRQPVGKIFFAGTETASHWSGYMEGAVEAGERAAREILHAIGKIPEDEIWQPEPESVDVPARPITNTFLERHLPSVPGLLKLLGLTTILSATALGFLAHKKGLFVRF
Summary of the method: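 Rat brain homogenate (in 0.3 M sucrose) as enzyme source; compounds diluted 10⁻²M to 10⁻⁹M in 0.05 M phosphate buffer with 0.15 μM clorgyline; preincubated 60 min at 37 °C, then 10 μM ¹⁴C-phenylethylamine added for 20 min more; stopped with citric acid; metabolites extracted into toluene/ethyl acetate, scintillation counted; activity as % of control, tranylcypromine blank.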

[4] = biological target: T2, Amine oxidase [flavin-containing] A; test: In vitro inhibitory concentration against Monoamine oxidase A of rat brain homogenates; value ranges from 4.3-7.3; assay type: tissue-based
[5] = biological target: T1, Butyrylcholinesterase; test: In vitro inhibitory concentration against Butyrylcholinesterase of horse serum; value ranges from 1.63-2.45; summary of the method: as §1
[6] = biological target: T3, Amine oxidase [flavin-containing] B; test: In vitro inhibitory concentration against Monoamine oxidase B of rat brain homogenates; assay type: tissue-based
[7] = biological target: T4, Acetylcholinesterase (Homo sapiens, UniProt P22303); test: In vitro inhibitory concentration against purified Acetylcholinesterase of human erythrocytes; value ranges from […]-[…]
[8] = biological target: T3, Amine oxidase [flavin-containing] B; test: biochemical; assay type: tissue-based, Brain
[9] = biological target: T2, Amine oxidase [flavin-containing] A; test: In vitro inhibitory concentration against Monoamine oxidase A of rat brain homogenates; value ranges from 0.5-3.7; assay type: tissue-based
[10] = biological target: T4, Acetylcholinesterase; test: In vitro inhibitory concentration against purified Acetylcholinesterase of human erythrocytes; value ranges from 4.6-25.8
[11] = biological target: T2, Amine oxidase [flavin-containing] A; test: biochemical
[12] = biological target: T4, Acetylcholinesterase; test: In vitro inhibitory concentration against purified Acetylcholinesterase of human erythrocytes; value ranges from 13.6-128
[13] = biological target: T1, Butyrylcholinesterase; test: In vitro inhibitory concentration against Butyrylcholinesterase of horse serum; value ranges from 1.6-3.6
[14] = biological target: T4, Acetylcholinesterase
[15] = biological target: T3, Amine oxidase [flavin-containing] B; test: In vitro inhibitory concentration against Monoamine oxidase B of rat brain homogenates; value ranges from 360-470; assay type: tissue-based
[16] = biological target: T1, Butyrylcholinesterase; test: In vitro inhibitory concentration against Butyrylcholinesterase of horse serum; value ranges from 6.3-52.4; summary of the method: as §1
[17] = biological target: T4, Acetylcholinesterase; test: In vitro inhibitory concentration against purified Acetylcholinesterase of human erythrocytes; value ranges from 6.4-45.9
[18] = biological target: T2, Amine oxidase [flavin-containing] A; test: In vitro inhibitory concentration against Monoamine oxidase A of rat brain homogenates; value ranges from 170-340; assay type: tissue-based
[19] = biological target: T4, Acetylcholinesterase; test: In vitro inhibitory concentration against purified Acetylcholinesterase of human erythrocytes; value ranges from 2.2-10.1
[20] = biological target: T2, Amine oxidase [flavin-containing] A; test: In vitro inhibitory concentration against Monoamine oxidase A of rat brain homogenates; value ranges from 1.8-2.4; assay type: tissue-based
[21] = biological target: T1, Butyrylcholinesterase; test: In vitro inhibitory concentration against Butyrylcholinesterase of horse serum; value ranges from 0.71-0.86; summary of the method: as §1
[22] = biological target: T2, Amine oxidase [flavin-containing] A; test: In vitro inhibitory concentration against Monoamine oxidase A of rat brain homogenates; value ranges from 110-520; assay type: tissue-based
[23] = biological target: T2, Amine oxidase [flavin-containing] A; test: In vitro inhibitory concentration against Monoamine oxidase A of rat brain homogenates; value ranges from 0.5-1.6; assay type: tissue-based
[24] = biological target: T3, Amine oxidase [flavin-containing] B; test: In vitro inhibitory concentration against Monoamine oxidase B of rat brain homogenates; value ranges from 0.7-1.3; assay type: tissue-based
[25] = biological target: T4, Acetylcholinesterase; test: In vitro inhibitory concentration against purified Acetylcholinesterase of human erythrocytes; value ranges from 0.12-0.32
[26] = biological target: T2, Amine oxidase [flavin-containing] A; test: In vitro inhibitory concentration against Monoamine oxidase A of rat brain homogenates; value ranges from 60-150; assay type: tissue-based
[27] = biological target: T4, Acetylcholinesterase; test: In vitro inhibitory concentration against purified Acetylcholinesterase of human erythrocytes; value ranges from 0.18-0.44
[28] = biological target: T2, Amine oxidase [flavin-containing] A; test: In vitro inhibitory concentration against Monoamine oxidase A of rat brain homogenates; value ranges from 0.28-0.34; assay type: tissue-based
[29] = biological target: T1, Butyrylcholinesterase
[30] = biological target: T2, Amine oxidase [flavin-containing] A; test: In vitro inhibitory concentration against Monoamine oxidase A of rat brain homogenates; value ranges from 560-1000; assay type: tissue-based
[31] = biological target: T3, Amine oxidase [flavin-containing] B; test: In vitro inhibitory concentration against Monoamine oxidase B of rat brain homogenates; value ranges from 200-1400; assay type: tissue-based

T4 sequence (P22303 whole entry): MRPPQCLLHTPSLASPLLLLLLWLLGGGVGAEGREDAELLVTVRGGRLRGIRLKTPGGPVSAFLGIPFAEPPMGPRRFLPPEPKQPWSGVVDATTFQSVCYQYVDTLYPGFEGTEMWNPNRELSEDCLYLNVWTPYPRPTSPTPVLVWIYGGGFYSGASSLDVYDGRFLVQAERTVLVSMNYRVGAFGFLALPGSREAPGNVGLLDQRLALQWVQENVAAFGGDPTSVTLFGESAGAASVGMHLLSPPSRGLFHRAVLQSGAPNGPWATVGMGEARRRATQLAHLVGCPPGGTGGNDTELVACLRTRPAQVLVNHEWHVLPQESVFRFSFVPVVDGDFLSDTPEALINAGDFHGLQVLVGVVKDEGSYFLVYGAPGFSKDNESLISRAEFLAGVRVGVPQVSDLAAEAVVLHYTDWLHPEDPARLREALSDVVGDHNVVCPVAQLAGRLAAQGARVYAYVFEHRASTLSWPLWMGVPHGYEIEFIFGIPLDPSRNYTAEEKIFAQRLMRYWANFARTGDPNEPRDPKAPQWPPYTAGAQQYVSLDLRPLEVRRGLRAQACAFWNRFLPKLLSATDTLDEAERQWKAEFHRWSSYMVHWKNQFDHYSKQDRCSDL
T1 sequence (Q9N1N9 whole entry): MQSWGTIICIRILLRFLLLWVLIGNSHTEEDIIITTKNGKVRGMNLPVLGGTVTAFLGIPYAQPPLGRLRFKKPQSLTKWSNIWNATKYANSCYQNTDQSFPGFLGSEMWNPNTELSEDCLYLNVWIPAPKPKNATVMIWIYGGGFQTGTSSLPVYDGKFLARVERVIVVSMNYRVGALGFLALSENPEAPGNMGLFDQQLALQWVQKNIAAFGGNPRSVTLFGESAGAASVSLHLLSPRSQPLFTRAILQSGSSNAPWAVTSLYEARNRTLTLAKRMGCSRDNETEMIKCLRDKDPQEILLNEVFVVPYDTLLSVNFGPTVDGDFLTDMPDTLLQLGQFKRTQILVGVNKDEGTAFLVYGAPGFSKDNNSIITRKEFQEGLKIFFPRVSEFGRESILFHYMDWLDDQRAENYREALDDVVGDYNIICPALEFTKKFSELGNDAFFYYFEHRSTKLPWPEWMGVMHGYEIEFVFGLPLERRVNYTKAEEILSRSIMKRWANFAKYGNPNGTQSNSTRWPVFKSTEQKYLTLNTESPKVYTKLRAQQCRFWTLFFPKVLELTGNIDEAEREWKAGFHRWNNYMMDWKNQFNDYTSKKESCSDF

C#CC(C)NCCc1cccc(OC(=O)N(C)CC)c1 (stereo unspecified)
IC50 [1]: 0.24 µM

C#CCN(C)C1CCc2ccc(O)cc21 (stereo unspecified)
IC50 [2]: 0.015 µM | IC50 [3]: 0.03 µM

CCN(C)C(=O)Oc1ccc2c(c1)[C@H](N)CC2
IC50 [4]: 5.6 µM | IC50 [5]: 1.96 µM | IC50 [6]: > 1000 µM | IC50 [7]: 6.14 µM

C#CCN(C)CCc1cccc(O)c1
IC50 [8]: 6.4 µM | IC50 [9]: 1.3 µM

C#CCN[C@H]1CCc2ccc(OC(=O)N(C)CCCC)cc21
IC50 [10]: 9.3 µM

C#CCN[C@H]1CCc2ccc(OC(=O)N(C)CC)cc21
IC50 [11]: 550 µM | IC50 [12]: 34.9 µM | IC50 [6]: > 1000 µM | IC50 [13]: 2.2 µM

C#CCNC1CCc2c(Cl)cc(OC(=O)N(C)CC)cc21 (stereo unspecified)
IC50 [14]: 25.5 µM

C#CCNC1CCc2ccc(OC(=O)N(C)CCC)cc21 (stereo unspecified)
IC50 [15]: 410 µM | IC50 [16]: 14.8 µM | IC50 [17]: 14.6 µM | IC50 [18]: 240 µM

C#CCNC1CCc2ccc(OC(=O)N(C)C)cc2C1 (stereo unspecified)
IC50 [19]: 4.1 µM | IC50 [6]: 1000 µM | IC50 [20]: 2 µM | IC50 [21]: 0.77 µM

CCCN(C)C(=O)Oc1cccc(CCN)c1
IC50 [22]: 240 µM | IC50 [6]: > 1000 µM

C#CCNC1CCc2c(O)cccc21 (stereo unspecified)
IC50 [23]: 0.9 µM | IC50 [24]: 0.9 µM

CN(C)CCc1cccc(OC(=O)N(C)C)c1
IC50 [25]: 0.16 µM | IC50 [6]: > 1000 µM

CN(C)C(=O)Oc1cccc(CCN)c1
IC50 [26]: 95 µM | IC50 [6]: > 1000 µM | IC50 [27]: 0.23 µM

C#CCN[C@@H]1CCc2ccc(O)cc21
IC50 [28]: 0.3 µM

C#CCNC1CCc2ccc(OC(=O)N(C)C)cc21 (stereo unspecified)
IC50 [29]: 2.07 µM | IC50 [30]: 750 µM | IC50 [31]: 530 µM
